In ChEMBL document CHEMBL2434825, “2-Heteroarylimino-5-arylidene-4-thiazolidinones as a new class of non-nucleoside inhibitors of HCV NS5B polymerase” (Eur J Med Chem, 2013):
Calls of active or inactive are those of the source. The rule behind the calls is not given here.

How the values were obtained:
[1] = Cytotoxicity against human Huh7.5 cells assessed as cell viability at 100 uM after 42 hrs by MTS assay; format: cell-based, Huh-7; conditions: read-out: Activity
[2] = Cytotoxicity against BHK cells transfected with HCV NS5B RdRp assessed as cell viability at 100 uM after 42 hrs by luciferase reporter gene assay; format: cell-based, Mesocricetus auratus; conditions: hamster, read-out: Activity
Procedure, shortened: (§1)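 BHK cells stably carrying NS5B plus bicistronic (+)FLuc-(−)UTR-RLuc reporter, grown in DMEM, 10% FBS, 1 mg/mL G418, blasticidin. Seeded 1 × 10^4 cells/well, given 100 μM compound 8 h later, lysed 42 h post-treatment, dual luciferase read. Viability taken as firefly luciferase relative to DMSO controls. NS5B activity taken as percent reduction in RLuc/FLuc ratio versus DMSO. Two independent experiments in duplicate.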

Hepacivirus hominis = test: Inhibition of HCV NS5BCdelta21 RdRp activity at 100 uM after 1 hr by liquid scintillation counting analysis in presence of [alpha-32P]UTP relative to control
Procedure, shortened: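 Template 0.25 μM polyrA/U12, with 25 μM UTP plus [α-32P]UTP. Inhibitor at 100 μM, 1 h, 30 °C. Stopped with cold 5% TCA/0.5 mM pyrophosphate, product filter-captured and counted by scintillation. Background-subtracted, relative to DMSO (100%). At least two independent experiments in duplicate.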

[3] = Selectivity ratio for Hepatitis C virus subtype 2a infected in human Huh7.5 cells over Hepatitis C virus subtype 1b infected in human HuH7 cells; format: functional, Huh-7
[4] = Inhibition of HCV NS5B RdRp activity transfected in BHK cells at 100 uM after 42 hrs by dual-glo luciferase reporter gene assay relative to control; format: cell-based; conditions: Hepacivirus hominis; procedure, shortened: as §1
Hepatitis C virus [5] = test: Antiviral activity against Hepatitis C virus subtype 1b infected in human HuH7 cells assessed as inhibition of viral RNA replication at 100 uM after 42 hrs by […] assay relative to control; format: functional, Hepacivirus hominis; conditions: genotype 1b; for inhibition at 100 µM: Huh-7, 42 h; for inhibition: Hepacivirus hominis, Huh-7
Procedure, shortened: (§2)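 Replicon reporter cells (Huh7/Rep-Feo1b for 1b; Huh7.5-FGR-JC1-Rluc2A for 2a) kept in DMEM, 10% FCS, 0.5 mg/mL G418, 37 °C, 5% CO2. Seeded 1 × 10^4 cells/well, treated 8 h later with 100 μM compound or DMSO for 42 h. Luciferase signal read as percent of DMSO controls. Viability by MTS assay in parental Huh7.5 cells. Average of two independent experiments in duplicate.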

Hepatitis C virus [6] = test: Antiviral activity against Hepatitis C virus subtype 2a infected in human Huh7.5 cells assessed as inhibition of viral RNA replication at 100 uM after 42 hrs by […] assay relative to control; format: functional, Hepacivirus hominis; conditions: genotype 2a; for inhibition at 100 µM: Huh-7, 42 h; for inhibition: Hepacivirus hominis, Huh-7; procedure, shortened: as §2
[7] = Inhibition of HCV NS5BCdelta21 RdRp activity after 1 hr by liquid scintillation counting analysis in presence of [alpha-32P]UTP; parameters: species or system Hepacivirus hominis
Procedure, shortened: (§3)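 NS5BCΔ21 (300 ng) was incubated 1 h at 30 °C with 0.25 μM polyrA/U12, 25 μM UTP plus [α-32P]UTP and 1.0 mM MnCl2 in 20 mM Tris-HCl pH 7.0 with NaCl, Na glutamate, DTT, BSA, Tween-20, glycerol and RNase inhibitor. Reactions were stopped with cold 5% TCA/pyrophosphate, captured on GF-B filters and scintillation-counted versus a background-subtracted DMSO control. Screening used 100 μM; IC50 came from 8–12-point curves, duplicate, two experiments.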

[8] = Inhibition of 6xHis-tagged HCV NS5B RdRp activity; parameters: species or system Hepacivirus hominis; procedure, shortened: as §3
[9] = Inhibition of HCV NS5B RdRp activity; parameters: species or system Hepacivirus hominis; procedure, shortened: as §3

## O=C(CCl)Nc1nnc(-c2ccc(Cl)cc2)s1
[1]
  viability at 42 h, 100 µM: 81.9%
[2]
  viability at 42 h, 100 µM: 98.9%
Hepacivirus hominis
  inhibition: 20%

## O=C1CS/C(=N/c2nnc(-c3ccc(Cl)cc3)s2)N1
[1]
  viability at 42 h, 100 µM: 13.3%
[3]
  Selectivity ratio: 1.6
[2]
  viability at 42 h, 100 µM: 15.2%
Hepacivirus hominis
  inhibition: 74.4%
[4]
  inhibition: 65.7%
Hepatitis C virus [5]
  inhibition at 100 µM: 54.1%
Hepatitis C virus [6]
  inhibition at 100 µM: 89.8%
[7]
  IC50: 42.5 µM

## O=C1N/C(=N\c2nnc(-c3ccc(F)cc3)s2)S/C1=C\c1cccc(F)c1
[1]
  viability at 42 h, 100 µM: 59.7%
[2]
  viability at 42 h, 100 µM: 55.1%
Hepacivirus hominis
  inhibition: 72%
[4]
  inhibition: 85.9%
Hepatitis C virus [5]
  inhibition at 100 µM: 95.5%
Hepatitis C virus [6]
  inhibition at 100 µM: 98%
[7]
  IC50: 34.6 µM

## O=C1N/C(=N\c2nnc(-c3ccc(Cl)cc3)s2)S/C1=C\c1cccc(F)c1
[1]
  viability at 42 h, 100 µM: 60.3%
[2]
  viability at 42 h, 100 µM: 58.1%
Hepacivirus hominis
  inhibition: 65.5%
[4]
  inhibition: 63.1%
Hepatitis C virus [5]
  inhibition at 100 µM: 92.8%
Hepatitis C virus [6]
  inhibition at 100 µM: 95.6%
[7]
  IC50: 48.2 µM

## O=C1N/C(=N\c2nnc(-c3ccc(Cl)cc3)s2)S/C1=C\c1ccccc1F
[1]
  viability at 42 h, 100 µM: 13.1%
[2]
  viability at 42 h, 100 µM: 12.8%
Hepacivirus hominis
  inhibition: 56.2%
[4]
  inhibition: 65.6%
Hepatitis C virus [5]
  inhibition at 100 µM: 96.4%
Hepatitis C virus [6]
  inhibition at 100 µM: 98.5%
[7]
  IC50: 56.2 µM

## Nc1nnc(-c2ccc(Cl)cc2)s1
[1]
  viability at 42 h, 100 µM: 32.4%
[3]
  Selectivity ratio: 1.6
[2]
  viability at 42 h, 100 µM: 28.6%
Hepacivirus hominis
  inhibition: 16.8%
[4]
  inhibition: inactive
Hepatitis C virus [5]
  inhibition at 100 µM: 37.4%
Hepatitis C virus [6]
  inhibition at 100 µM: 72.8%

## O=C1N/C(=N\c2nnc(-c3ccc(F)cc3)s2)S/C1=C\c1ccccc1F
[1]
  viability at 42 h, 100 µM: 59.9%
[2]
  viability at 42 h, 100 µM: 55.7%
Hepacivirus hominis
  inhibition: 62.4%
[4]
  inhibition: 11%
Hepatitis C virus [5]
  inhibition at 100 µM: 97.4%
Hepatitis C virus [6]
  inhibition at 100 µM: 96.1%
[7]
  IC50: 51.1 µM

## O=C1N/C(=N\c2nnc(-c3ccc(F)cc3)s2)S/C1=C\c1ccc([N+](=O)[O-])cc1
[1]
  viability at 42 h, 100 µM: 13.9%
[2]
  viability at 42 h, 100 µM: 14.6%
Hepacivirus hominis
  inhibition: 24.1%
[4]
  inhibition: 7%
Hepatitis C virus [5]
  inhibition at 100 µM: 51.2%
Hepatitis C virus [6]
  inhibition at 100 µM: 50.4%

## COc1cccc(OC)c1/C=C1\S/C(=N/c2nnc(-c3ccc(F)cc3)s2)NC1=O
[1]
  viability at 42 h, 100 µM: 63%
[2]
  viability at 42 h, 100 µM: 73.7%
Hepacivirus hominis
  inhibition: 19.7%
[4]
  inhibition: inactive
Hepatitis C virus [5]
  inhibition at 100 µM: 87.7%
Hepatitis C virus [6]
  inhibition at 100 µM: 93.2%

## O=C1/C(=C/c2ccc(Br)cc2)SC(=S)N1NS(=O)(=O)c1ccccc1
[8]
  IC50: 0.44 µM

## O=C1N/C(=N\c2nnc(-c3ccc(Cl)cc3)s2)S/C1=C\c1c(Cl)cccc1Cl
[1]
  viability at 42 h, 100 µM: 76%
[2]
  viability at 42 h, 100 µM: 94.9%
Hepacivirus hominis
  inhibition: 82%
Hepatitis C virus [5]
  inhibition at 100 µM: 98.5%
Hepatitis C virus [6]
  inhibition at 100 µM: 98.1%
[7]
  IC50: 5.6 µM

## O=C1N/C(=N\c2nnc(-c3ccc(Cl)cc3)s2)S/C1=C\c1ccccc1Cl
[1]
  viability at 42 h, 100 µM: 0%
[2]
  viability at 42 h, 100 µM: 0%
Hepacivirus hominis
  inhibition: 73.6%
[4]
  inhibition: inactive
Hepatitis C virus [5]
  inhibition: inactive
Hepatitis C virus [6]
  inhibition: inactive
[7]
  IC50: 33.8 µM

## O=C1N/C(=N\c2nnc(-c3ccc(Cl)cc3)s2)S/C1=C\c1c(F)cccc1Cl
[1]
  viability at 42 h, 100 µM: 0%
[2]
  viability at 42 h, 100 µM: 0%
Hepacivirus hominis
  inhibition: 60.3%
[4]
  inhibition: inactive
Hepatitis C virus [5]
  inhibition: inactive
Hepatitis C virus [6]
  inhibition: inactive
[7]
  IC50: 45.3 µM

## O=C1N/C(=N\c2nnc(-c3ccc(F)cc3)s2)S/C1=C\c1ccccc1Cl
[1]
  viability at 42 h, 100 µM: 15.6%
[2]
  viability at 42 h, 100 µM: 11.4%
Hepacivirus hominis
  inhibition: 53.9%
[4]
  inhibition: 61%
Hepatitis C virus [5]
  inhibition at 100 µM: 98%
Hepatitis C virus [6]
  inhibition at 100 µM: 95.3%
[7]
  IC50: 64.9 µM

## Nc1nnc(-c2ccc(F)cc2)s1
[1]
  viability at 42 h, 100 µM: 18.6%
Hepacivirus hominis
  inhibition: 15.4%
[4]
  inhibition: 9.4%
Hepatitis C virus [5]
  inhibition at 100 µM: 46.8%
Hepatitis C virus [6]
  inhibition at 100 µM: 52.4%

## O=C(CCl)Nc1nnc(-c2ccc(F)cc2)s1
[1]
  viability at 42 h, 100 µM: 84.8%
[2]
  viability at 42 h, 100 µM: 98.3%
Hepacivirus hominis
  inhibition: 16%

## O=C(NN1C(=O)CSC1c1ccccc1F)c1cc(-c2ccc(F)cc2F)ccc1O (stereo not drawn)
[9]
  IC50: 48 µM

## O=C1N/C(=N\c2nnc(-c3ccc(F)cc3)s2)S/C1=C\c1c(F)cccc1Cl
[1]
  viability at 42 h, 100 µM: 74.6%
[2]
  viability at 42 h, 100 µM: 89.8%
Hepacivirus hominis
  inhibition: 28.1%
Hepatitis C virus [5]
  inhibition at 100 µM: 99.4%
Hepatitis C virus [6]
  inhibition at 100 µM: 98.5%

## O=C1CS/C(=N/c2nnc(-c3ccc(F)cc3)s2)N1
[1]
  viability at 42 h, 100 µM: 14%
Hepacivirus hominis
  inhibition: 76.1%
[4]
  inhibition: 57.9%
Hepatitis C virus [5]
  inhibition at 100 µM: 70%
Hepatitis C virus [6]
  inhibition at 100 µM: 72.8%
[7]
  IC50: 38.6 µM

## O=C1N/C(=N\c2nnc(-c3ccc(Cl)cc3)s2)S/C1=C\c1ccc(Cl)cc1Cl
[1]
  viability at 42 h, 100 µM: 0%
[2]
  viability at 42 h, 100 µM: 0%
Hepacivirus hominis
  inhibition: 25.7%
[4]
  inhibition: inactive
Hepatitis C virus [5]
  inhibition: inactive
Hepatitis C virus [6]
  inhibition: inactive

## O=C1N/C(=N\c2nnc(-c3ccc(F)cc3)s2)S/C1=C\c1ccc(Cl)cc1Cl
[1]
  viability at 42 h, 100 µM: 4.2%
[3]
  Selectivity ratio: 1.6
[2]
  viability at 42 h, 100 µM: 0%
Hepacivirus hominis
  inhibition: 11.5%
[4]
  inhibition: inactive
Hepatitis C virus [5]
  inhibition at 100 µM: 29.4%
Hepatitis C virus [6]
  inhibition at 100 µM: 54.7%

## O=C1N/C(=N\c2nnc(-c3ccc(Cl)cc3)s2)S/C1=C\c1ccc(F)cc1
[1]
  viability at 42 h, 100 µM: 64.2%
[2]
  viability at 42 h, 100 µM: 73.1%
Hepacivirus hominis
  inhibition: 25%
[4]
  inhibition: inactive
Hepatitis C virus [5]
  inhibition at 100 µM: 82.2%
Hepatitis C virus [6]
  inhibition at 100 µM: 94.9%

## O=C1N/C(=N\c2nnc(-c3ccc(F)cc3)s2)S/C1=C\c1c(Cl)cccc1Cl
[1]
  viability at 42 h, 100 µM: 73.2%
[2]
  viability at 42 h, 100 µM: 72.2%
Hepacivirus hominis
  inhibition: 74.1%
[4]
  inhibition: 13.6%
Hepatitis C virus [5]
  inhibition at 100 µM: 98.8%
Hepatitis C virus [6]
  inhibition at 100 µM: 98.9%
[7]
  IC50: 19.8 µM

## COc1cccc(OC)c1/C=C1\S/C(=N/c2nnc(-c3ccc(Cl)cc3)s2)NC1=O
[1]
  viability at 42 h, 100 µM: 80.4%
[2]
  viability at 42 h, 100 µM: 87.4%
Hepacivirus hominis
  inhibition: 24.1%
Hepatitis C virus [5]
  inhibition at 100 µM: 97.7%
Hepatitis C virus [6]
  inhibition at 100 µM: 98.9%

## O=C1N/C(=N\c2nnc(-c3ccc(Cl)cc3)s2)S/C1=C\c1ccc([N+](=O)[O-])cc1
Hepacivirus hominis
  inhibition: 33%
